# The list is not random: actives were taken first. Their share in the collection is about 3.7%.
# KCNK9 inh: blocks the human KCNK9 two-pore domain potassium channel. actives 1.2% (n = 310,000). B-score at 10 µM. HEK293 KCNK9, FluxOR thallium flux fluorescence; stronger effect = lower value. AID 488922. Q9NPC2;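 active = ratio B-score over 3 SD below the library mean, with starting fluorescence within 5 SD of its mean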;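 note: negative B-score means less thallium flux so channel inhibition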
# hERG protect: shields human hERG channel from block by proarrhythmic agents. Q12809. actives 0.51% (n = 310,000). activation (rescue from dofetilide block), less the hit threshold, % at 10 µM. CHO-hERG, FluxOR thallium flux, dofetilide IC70 present;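 active = activation above the mean of controls blocked by dofetilide plus 5 SD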;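 note: thallium influx through hERG after potassium depolarization seen as dye fluorescence rise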
# Kir21 block: inhibitors of mouse Kir2.1 inward-rectifier potassium channel | actives 0.85% (n = 310,000) | B-score at 10 µM | HEK293-Kir2.1, FluxOR thallium flux fluorescence; stronger effect = lower value | P35561;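 active = fluorescence ratio B-score at or below minus 3 SD of library scores, with starting-brightness B-score within 2 SD, cut at about -4.2 in these data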;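 note: channel flux triggered by added potassium and thallium sulfate stimulus; B-score of peak minus minimum fluorescence over baseline after thallium stimulus; more negative B-score means stronger Kir2.1 block with less thallium influx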
# Target sequence (P35561 whole entry, looked up): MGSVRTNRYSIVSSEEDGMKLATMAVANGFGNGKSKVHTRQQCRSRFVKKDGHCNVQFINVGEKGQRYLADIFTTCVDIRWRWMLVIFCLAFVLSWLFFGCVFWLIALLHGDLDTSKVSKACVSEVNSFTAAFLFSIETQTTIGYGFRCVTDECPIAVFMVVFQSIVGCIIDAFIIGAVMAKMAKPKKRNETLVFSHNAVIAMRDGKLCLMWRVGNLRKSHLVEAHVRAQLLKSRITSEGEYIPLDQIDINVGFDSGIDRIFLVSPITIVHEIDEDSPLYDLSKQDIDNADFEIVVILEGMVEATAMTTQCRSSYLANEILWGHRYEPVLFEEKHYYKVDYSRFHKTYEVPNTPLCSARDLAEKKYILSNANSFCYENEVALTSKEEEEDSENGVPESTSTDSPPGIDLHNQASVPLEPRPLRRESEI
# KCNQ1 act: potentiators or activators of human KCNQ1 potassium channel; P51787; CHO-K1 KCNQ1, thallium flux FluxOR fluorescence; stronger effect = higher value; B-score at 10 µM; actives 0.35% (n = 310,000); AID 2648;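 active = fluorescence ratio B-score, a plate-corrected score, at least three library SD, with initial intensity B-score within 5 SD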
#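 Assay system: CHO-K1 cells stably expressing KCNQ1. Medium: assay buffer for compound exposure, DMSO matched across wells. Timing: 37 °C overnight plating, 90-min dark dye load, 20-min compound pretreatment. Signal: kinetic FluxOR fluorescence, 10 s baseline plus 110 s post-stimulus.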
# KCNK3 inh: human KCNK3 channel inhibition, primary screen; O14649; B-score at 10 µM; AID 602410; CHO-KCNK3 thallium flux, FluxOR fluorescence; stronger effect = lower value; actives 0.84% (n = 340,000);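 active = B-score under library mean minus 4 SD, starting fluorescence ratio at most library mean plus 5 SD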;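 note: more negative B-score means stronger inhibition of thallium flux through KCNK3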
# KCNQ1 block: inhibitors of human KCNQ1 potassium channel; AID 2642; CHO-K1 KCNQ1, FluxOR thallium flux fluorescence; stronger effect = higher value; actives 1.3% (n = 310,000); B-score at 10 µM;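 active = compounds whose thallium flux B-score, printed positive for inhibition, exceeds three library SD while starting fluorescence stays within three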;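 note: channel opened by potassium depolarization with thallium stimulus after 20 min compound exposure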
# KCNK9 inh conf: human KCNK9 inhibitor confirmation; shares compounds with KCNK9 inh; HEK293 KCNK9 cells, FluxOR thallium flux fluorescence; inhibition, % at 10 µM; actives 43% (n = 4,900);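 active = thallium signal inhibited by more than 5 SD of the compound-free buffer control wells, on both duplicate plates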;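 note: 0% = assay buffer control wells without compound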
# Kir21 sel: selectivity of KCNK9 modulators against mouse Kir2.1. shares compounds with KCNK9 inh. Kir2.1 cells, FluxOR thallium flux fluorescence. inhibition, % at 10 µM. actives 4% (n = 4,900). AID 492993;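 active = thallium signal drop more than 5 SD beyond the mean of the no-compound control wells, seen in both duplicate plates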;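 note: signal is fluorescence rise after thallium addition divided by baseline fluorescence; plate controls were assay buffer only for no effect and full block by chlorpromazine control for full effect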
# KCNK9 uninduced: second counter-screen for KCNK9 modulators: effect in non-induced cells. shares compounds with KCNK9 inh. non-induced KCNK9-HEK293, FluxOR thallium flux. inhibition, % at 10 µM. actives 40% (n = 4,900);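 active = thallium signal drop beyond 5 SD of the untreated control mean, on both duplicate plates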;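 note: plate controls were buffer only IC0 wells for no effect and SID17386958 at its maximal inhibitory level for full effect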
# * = called active by the depositor; i = inactive; x = no result given.
SMILES,KCNK9 inh,hERG protect,Kir21 block,KCNQ1 act,KCNK3 inh,KCNQ1 block,KCNK9 inh conf,Kir21 sel,KCNK9 uninduced
CCOc1ccc(CNCCc2ccc(S(N)(=O)=O)cc2)cc1,i,-4.2,0.39,i,i,i,x,x,x
Cc1cc(C)c2sc(N(CCCN(C)C)C(=O)c3ccc(S(=O)(=O)N(C)C4CCCCC4)cc3)nc2c1,i,-26.2,0.02,i,i,i,i,i,i
COc1ccc(-c2ccc3c(c2)C2CC3CCN2)cc1 (stereo not given),x,x,x,x,i,x,x,x,x
O=C(O)CC1S/C(=N/N=C/c2ccccn2)NC1=O (stereo not given),i,-3.4,2.35,i,i,i,x,x,x
CCC(=O)N1c2ccc(S(=O)(=O)N3CCN(c4cc(C)ccc4C)CC3)cc2CC1C (stereo not given),i,-8.9,1.67,i,i,i,i,i,i
Cc1cccc(N2CCN(C(=O)CCC(=O)N3CC(C)Oc4ccccc43)CC2)c1C (stereo not given),i,-17.9,-1.04,i,i,i,i,i,i
COc1ccc(NC(=O)CN(C)C(=O)Cc2ccc(-c3ccccc3)cc2)cc1,x,x,x,x,i,x,x,x,x
NC(=O)c1c(NC(=O)CSc2nc3c(c(C(F)(F)F)n2)CCc2ccccc2-3)sc2c1CCCC2,i,-11.9,0.16,i,i,i,x,x,x
O=C(c1ccc(Cl)c(S(=O)(=O)N2CCCCCC2)c1)N1CCN(c2ccccn2)CC1,i,-13.2,0.9,i,i,i,i,i,i
CCOC(=O)C1CCCN(C(=O)c2ccc(Cl)c(S(=O)(=O)N3CCCCC3)c2)C1 (stereo not given),i,-7.2,-1.31,i,i,i,i,i,i
Cc1ccc(N(CCCCN2C(=O)c3ccccc3C2=O)C(=O)c2cccs2)cc1,i,-11.4,0.3,i,i,i,i,i,i
CN(C)c1nc(Nc2ccccc2)nc(N(C)C)n1,i,-11.4,1.1,i,i,i,x,x,x
O=C(Cc1c(F)cccc1Cl)Nc1nc2ccccc2s1,-13.3*,-6.5,-0.82,i,i,i,i,i,49.5%*
O=C(CSC1=NCCN1)Nc1cccc(C(F)(F)F)c1,-9.94*,-17.8,-0.41,i,i,i,32.5%*,i,24.5%*
O=c1[nH]c(NNC(=S)NCc2ccccc2)nc2c1C1(CCCCC1)Cc1ccccc1-2,i,-6.3,0.14,i,i,i,36.5%*,i,i
Cc1cc(C(=O)N2CCCC(C(=O)c3ccc4ccccc4c3)C2)nn1C (stereo not given),i,-5.6,-0.27,i,i,i,i,i,i
NC(=O)c1ccc(Oc2ccc3c(c2)CCC3)c([N+](=O)[O-])c1,i,-10.1,0.91,i,i,i,i,i,i
CC(C(=O)NC(=O)NC1CCCCC1)N1CCN(C(c2ccccc2)c2ccccc2)CC1 (stereo not given),i,-14.3,0,i,i,i,i,i,i
O=C(CSc1n[nH]c(-c2ccncc2)n1)Nc1ccc(Cl)c(Cl)c1,i,-12.1,1,i,i,i,x,x,x
O=C(Nc1ccc(Br)cc1Br)c1cccc2c1C(=O)N(C1CCCCC1)C2,-17.7*,-8.2,0.05,i,i,i,49.5%*,i,33.0%*
COc1ccccc1CC(=O)c1ccc(OCc2ccccc2)cc1,i,-14.6,-0.76,i,i,i,i,i,i
COc1ccc(-c2ccc(OC)c([C@H]3[C@H]4C=CC[C@@H](C)[C@@H]4C(=O)N3Cc3ccccc3)c2)cc1OC,i,-14.6,-0.93,i,i,i,i,i,i
Cc1c(C(=O)c2ccccc2)oc2ccc3ccccc3c12,-11.4*,-3.9,-1.23,i,i,i,56.5%*,i,39.5%*
CCOP(=O)(OCC)C(NC(=O)Nc1ccccc1)c1ccccc1 (stereo not given),i,-9.1,0.71,i,i,i,x,x,x
CC(=O)c1ccc(OCCCC(=O)OCC(=O)N2CCN(S(=O)(=O)c3ccc(C)cc3C)CC2)cc1,x,x,x,x,i,x,x,x,x
SMILES,KCNK9 inh,hERG protect,Kir21 block,KCNQ1 act,KCNK3 inh,KCNQ1 block,KCNK9 inh conf,Kir21 sel,KCNK9 uninduced
O=C(Nc1ccccc1)NN(C(=O)CCl)c1ccccc1,i,-10.7,1.78,i,i,i,x,x,x
COc1ccc(C(=O)C2CCCN(C(=O)c3cccs3)C2)cc1F (stereo not given),i,-12.8,-1.29,i,i,i,i,i,i
CC(=O)Nc1ccc(NC(=O)CSc2nnc(NC(=O)c3ccc(Br)o3)s2)cc1,i,-10.8,-0.12,i,i,i,x,x,x
CC(=O)c1cn(CC(=O)Nc2ccccc2Cl)c2ccccc12,i,-9.8,1.13,i,i,i,x,x,x
CCOC(=O)c1cccc(NC(=O)C2CCCN(c3nnc(N4CCCC4=O)s3)C2)c1 (stereo not given),i,-11.4,-0.03,i,i,i,x,x,x
Cc1cc(C)cc(NC(=S)N2CCN(c3ncc(C(F)(F)F)cc3Cl)CC2)c1,i,-7.9,-0.31,i,i,i,x,x,x
CCOc1ccccc1NC(=O)C1C2CCC3C(CCC21)C3(Cl)Cl (stereo not given),i,-7.3,-0.87,i,i,i,i,i,31.5%*
CCCC1CCC(=C(C#N)C(N)=O)CC1 (stereo not given),-8.78*,-7.3,0.94,i,i,i,i,i,i
O=C(Nc1ccnn1C1CCN(Cc2ccc(CO)o2)CC1)c1ccccc1,i,-12.2,-0.41,i,i,i,x,x,x
COc1ccc(-c2noc(C3CCCN(S(=O)(=O)c4cccc(Cl)c4)C3)n2)cc1OC (stereo not given),-8.12*,-11.8,1.47,i,i,i,i,i,26.0%*
C[C@@H]1ON(C)[C@H]2C[C@H]3c4cc(-c5cccc(F)c5)ccc4CCN3C(=O)[C@@H]12,x,x,x,x,i,x,x,x,x
CCOC(=O)N/N=C/c1c(C)c(C(=O)c2ccc(F)cc2)n2ccccc12,-11.4*,-11.8,-0.04,i,i,i,i,i,i
O=C(Cc1ccccc1)NC1CCN(C(=O)c2ccc([N+](=O)[O-])cc2)CC1,i,-2.8,0.95,i,i,i,x,x,x

# Assay outcomes as filed in PubChem.
